Among the data in ChEMBL document CHEMBL2390922, “Synthesis and biological evaluation of sulforaphane derivatives as potential antitumor agents” (Eur J Med Chem, 2013) are IC50 values, retold here.

Usually IC50 stands for the concentration that inhibits the measured activity by half.

Assay [1] has as its system Vero. Briefly: Cytotoxicity against African green monkey Vero cells after 72 hrs by MTT assay. The following applies: Chlorocebus sabaeus. The class given is cell-based. (Formazan colour is commonly taken as a measure of viable cells.)
Assay [2] is described as follows: Cytotoxicity against human SH-SY5Y cells after 72 hrs by MTT assay. It counts as functional, cell-based. An outline of the steps: (§1)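 Cells were grown in RPMI-1640 or DMEM with 10% NBS or FBS and 100 U/mL penicillin, at 37 °C under 5% CO₂. After 72 h with a range of compound concentrations, MTT was added for a further 4 h at 37 °C. Formazan was dissolved in DMSO and absorbance read at 570 and 630 nm. Assays ran in triplicate across three independent experiments, and IC₅₀ was calculated for 50% loss of viability.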

The subject of assay [3] is HCT-116. Briefly: Cytotoxicity against human HCT116 cells after 72 hrs by MTT assay. The note with it: HCT-116, 72 h. It counts as functional, cell-based. An outline of the steps:
as §1

For assay [4], the system named is A549. As to the kind of experiment: Cytotoxicity against human A549 cells after 72 hrs by MTT assay. The class given is functional, cell-based. The following applies: A549, 72 h. Summed up:
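After 72 h with a range of compound concentrations, MTT was added for a further 4 h at 37 °C. Formazan was dissolved in DMSO and absorbance read at 570 and 630 nm. Assays ran in triplicate across three independent experiments, and IC₅₀ was calculated for 50% loss of viability.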

Assay [5] has as its system MCF7. As to the kind of experiment: Cytotoxicity against human MCF7 cells after 72 hrs by MTT assay. The class given is functional, cell-based. The following applies: MCF7, 72 h. An outline of the steps:
as §1

Assay [6] has as its system HepG2. As to the kind of experiment: Cytotoxicity against human HepG2 cells after 72 hrs by MTT assay. The class given is functional, cell-based. The note with it: HepG2, 72 h. An outline of the steps:
as §1

Molecules are shown by their SMILES.

On to `O=[N+]([O-])c1ccc(C[S+]([O-])CCCCN=C=S)cc1` (stereo not given), for which the IC50 was determined as 3.36 µM in assay [1]; 7.23 µM in assay [2]; 2.83 µM in assay [3]; 14.3 µM in assay [4]; 7.77 µM in assay [5]; 3.18 µM in assay [6].

Regarding `CCC[S+]([O-])CCCCN=C=S` (stereo not given), the IC50 in assay [1] came to 5.64 µM; in assay [2], 7.66 µM; in assay [3], 3.95 µM; in assay [4], 10.7 µM; in assay [5], 5.96 µM; in assay [6], 3.91 µM.

On to `CCCC[S+]([O-])CCCCN=C=S` (stereo not given), for which the IC50 in assay [1] was found to be 5.15 µM; in assay [2] it was 6.47 µM; in assay [3] it was 2.81 µM; in assay [4], 9.56 µM; in assay [5], 5.84 µM; in assay [6], 5.93 µM.

In the case of `[O-][S+](CCCCCN=C=S)Cc1ccccc1` (stereo not given), the IC50 in assay [1] came out at 5.85 µM; in assay [2] it was 7.01 µM; in assay [3], 5.19 µM; in assay [4], 6.21 µM; in assay [5], 3.83 µM; in assay [6] it was 3.91 µM.

Consider `CC(C)[S+]([O-])CCCCCCN=C=S` (stereo not given), for which the concentration for half-maximal inhibition (IC50) in assay [1] was determined as 7.31 µM; in assay [2] it was 7.82 µM; in assay [3] it was 9.46 µM; in assay [4] it was 12 µM; in assay [5], 9.76 µM; in assay [6] it was 7.82 µM.

On to `[O-][S+](CCCCN=C=S)CCc1ccccc1` (stereo not given), for which the IC50 was 6.82 µM in assay [1]; 5.6 µM in assay [2]; 8.02 µM in assay [3]; 10.2 µM in assay [4]; 9.33 µM in assay [5]; 6.97 µM in assay [6].

Turning to `[O-][S+](CCCN=C=S)Cc1ccccc1` (stereo not given), the IC50 was 10.1 µM in assay [1]; 8.89 µM in assay [2]; 15.6 µM in assay [3]; 11.8 µM in assay [4]; 7.92 µM in assay [5]; 9.84 µM in assay [6].

With `[O-][S+](CCCCN=C=S)C1CCCC1` (stereo not given), the concentration for half-maximal inhibition (IC50) in assay [1] amounted to 4.6 µM; in assay [2], 7.14 µM; in assay [3], 3.14 µM; in assay [4], 10.1 µM; in assay [5] it was 4.45 µM; in assay [6], 3.64 µM.

With `CC[S+]([O-])CCCCN=C=S` (stereo not given), the 50% inhibitory concentration (IC50) in assay [1] was 7.9 µM; in assay [2], 9.81 µM; in assay [3], 3.85 µM; in assay [4] it was 10.2 µM; in assay [5] it was 8.26 µM; in assay [6], 5.35 µM.

`[O-][S+](CCCCN=C=S)Cc1ccco1` (stereo not given): the half-inhibitory concentration (IC50) in assay [1] was determined as 5.25 µM; in assay [2], 7.79 µM; in assay [3], 3.47 µM; in assay [4] it was 5.64 µM; in assay [5], 5.68 µM; in assay [6], 3.86 µM.

In the case of `CC(C)[S+]([O-])CCCN=C=S` (stereo not given), the IC50 in assay [1] came to 8.25 µM; in assay [2], 18.1 µM; in assay [3], 15.9 µM; in assay [4] it was 16.7 µM; in assay [5], 7.93 µM; in assay [6] it was 7.14 µM.

On to `O=S(=O)(CCCCN=C=S)Cc1ccccc1`, for which the half-inhibitory concentration (IC50) came to 7.17 µM in assay [1]; 4.78 µM in assay [2]; 6.28 µM in assay [3]; 8.89 µM in assay [4]; 7.55 µM in assay [5]; 8.49 µM in assay [6].

For the compound `[O-][S+](CCCCN=C=S)Cc1ccccn1` (stereo not given), the 50% inhibitory concentration (IC50) in assay [1] was 7.65 µM; in assay [2] it was 7.83 µM; in assay [3], 3.72 µM; in assay [4], 8.33 µM; in assay [5], 6.89 µM; in assay [6], 5.35 µM.

As to `[O-][S+](CCCCN=C=S)c1ccccc1` (stereo not given), the IC50 in assay [1] was found to be 4.33 µM; in assay [2], 8.75 µM; in assay [3], 4.53 µM; in assay [4], 23.8 µM; in assay [5] it was 7.05 µM; in assay [6], 6.34 µM.

On to `S=C=NCCCCSCc1ccccc1`, for which the 50% inhibitory concentration (IC50) in assay [1] is 24.9 µM; in assay [2] it was 20.7 µM; in assay [3] it was 41.5 µM; in assay [4] it was 51.3 µM; in assay [5] it was 38.3 µM; in assay [6], 12.6 µM.

With `COc1ccc(C[S+]([O-])CCCCN=C=S)cc1` (stereo not given), the IC50 is 3.71 µM in assay [1]; 2.79 µM in assay [2]; 5.46 µM in assay [3]; 32.5 µM in assay [4]; 8.89 µM in assay [5]; 4.62 µM in assay [6].

Consider `CC(C)[S+]([O-])CCCCCN=C=S` (stereo not given), for which the concentration for half-maximal inhibition (IC50) stood at 10.3 µM in assay [1]; 8.62 µM in assay [2]; 3.42 µM in assay [3]; 7.75 µM in assay [4]; 6.78 µM in assay [5]; 3.69 µM in assay [6].

As for `[O-][S+](CCCCN=C=S)Cc1cccs1` (stereo not given), the IC50 in assay [1] stood at 6.22 µM; in assay [2], 5.31 µM; in assay [3] it was 3.21 µM; in assay [4], 8.41 µM; in assay [5], 4.14 µM; in assay [6] it was 3.82 µM.

Consider `O=c1[nH]cc(F)c(=O)[nH]1` [FLUOROURACIL], for which the IC50 is 9.71 µM in assay [1], 0.97 µM in assay [2], 3.24 µM in assay [3] and 10.1 µM in assay [5].

Take `CC(C)C[S+]([O-])CCCCN=C=S` (stereo not given): the IC50 turned out to be 4.98 µM in assay [1]; 5.7 µM in assay [2]; 2.06 µM in assay [3]; 9.09 µM in assay [4]; 3.66 µM in assay [5]; 2.16 µM in assay [6].

With `CC(C)[S+]([O-])CCCCN=C=S` (stereo not given), the IC50 worked out at 10.4 µM in assay [1]; 9.42 µM in assay [2]; 3.74 µM in assay [3]; 10.4 µM in assay [4]; 8.82 µM in assay [5]; 2.05 µM in assay [6].

Consider `[O-][S+](CCCCCCN=C=S)Cc1ccccc1` (stereo not given), for which the 50% inhibitory concentration (IC50) in assay [1] was 4.33 µM; in assay [2], 7.63 µM; in assay [3] it was 11.6 µM; in assay [4] it was 14.7 µM; in assay [5], 5.49 µM; in assay [6] it was 6.17 µM.
